Results reported in ChEMBL document CHEMBL1125319, “Synthesis and hypoglycemic activity of substituted 8-(1-piperazinyl)imidazo[1,2-a]pyrazines” (J Med Chem, 1992).
Calls of active or inactive are those of the source. The calls are words filed in the database; no cut-off is given here.

Experiments:
[1] = target: T1, Alpha-2A adrenergic receptor (Bos taurus, UniProt Q28838); experiment: Binding affinity at Alpha-2 adrenergic receptor in calf cerebral cortex homogenates by [3H]clonidine displacement.; type: tissue-based
T1 sequence (Q28838 whole entry): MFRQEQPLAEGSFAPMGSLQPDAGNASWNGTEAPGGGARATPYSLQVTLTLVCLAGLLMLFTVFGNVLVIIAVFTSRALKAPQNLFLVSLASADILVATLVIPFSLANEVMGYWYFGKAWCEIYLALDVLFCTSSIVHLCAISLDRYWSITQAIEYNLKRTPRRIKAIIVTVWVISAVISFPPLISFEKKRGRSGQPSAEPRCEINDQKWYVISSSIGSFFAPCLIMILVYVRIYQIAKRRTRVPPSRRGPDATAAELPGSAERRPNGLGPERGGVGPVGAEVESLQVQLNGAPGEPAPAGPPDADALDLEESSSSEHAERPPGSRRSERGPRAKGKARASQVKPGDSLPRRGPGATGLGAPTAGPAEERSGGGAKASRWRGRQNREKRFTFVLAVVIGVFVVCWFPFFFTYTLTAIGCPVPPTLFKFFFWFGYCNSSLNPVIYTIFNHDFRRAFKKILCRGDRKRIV

[2] = Binding affinity against Alpha-1 adrenergic receptor of calf cerebral cortex homogenates using [3H]prazosin; type: tissue-based, Bos taurus
Mus musculus [3] = experiment: Ability to lower blood glucose in insulin-resistant hyperglycemic ob/ob mice after 30 mg/kg p.o. administration.; type: functional; details: route oral
[4] = Hypoglycemic potency relative to MTP-1403; type: functional
Method in brief: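 ob/ob insulin-resistant hyperglycemic mice on lab chow with free water. Graded oral doses given to groups of 5 mice; glucose load 2 g/kg sc 30 min after dosing, orbital sinus bleed 30 min after the load. Blood glucose compared with a reference standard by parallel-line bioassay, giving potency relative to the standard.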

[5] = target: Beta-2 adrenergic receptor (Cavia porcellus, UniProt Q8K4Z4)
[6] = target: T2, Beta-1 adrenergic receptor (Cavia porcellus, UniProt B0FL73)
Mus musculus [7] = experiment: Compound was evaluated for its ability to lower blood glucose in insulin-resistant hyperglycemic ob/ob mice after peroral administration of 30 mg/kg single dose; NA= not active; type: functional, organism-based; set-up: dose 30 mg/kg; details: at 30 mg/kg
[8] = target: T3, Alpha-1A adrenergic receptor (Bos taurus) (UniProt P18130); experiment: Inhibition of binding of [3H]prazosin to Alpha-1 adrenergic receptor in calf cerebral cortex homogenates at 10000 nM; type: tissue-based
T3 sequence (whole entry): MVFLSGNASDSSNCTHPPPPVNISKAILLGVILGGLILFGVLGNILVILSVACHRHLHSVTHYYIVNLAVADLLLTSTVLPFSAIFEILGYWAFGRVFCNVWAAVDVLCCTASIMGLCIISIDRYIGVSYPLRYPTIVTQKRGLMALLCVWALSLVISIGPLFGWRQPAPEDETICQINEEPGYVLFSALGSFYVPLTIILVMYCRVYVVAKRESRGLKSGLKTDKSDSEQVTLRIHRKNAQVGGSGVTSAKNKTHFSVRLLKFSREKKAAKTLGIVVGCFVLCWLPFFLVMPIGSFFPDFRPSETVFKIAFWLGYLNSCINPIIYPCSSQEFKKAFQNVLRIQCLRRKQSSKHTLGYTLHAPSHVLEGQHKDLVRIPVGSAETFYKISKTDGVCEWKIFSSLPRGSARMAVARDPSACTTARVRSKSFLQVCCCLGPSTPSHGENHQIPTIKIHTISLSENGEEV

[9] = target: T4, Alpha-1A adrenergic receptor (Bos taurus, UniProt P18130); experiment: Binding affinity against alpha-1 adrenergic receptor was determined in calf cerebral cortex homogenates using [3H]prazosin as radioligand; type: tissue-based
T4 sequence (P18130 whole entry): T3 sequence (whole entry)

[10] = target: T2, Beta-1 adrenergic receptor; experiment: Binding affinity against Beta-1 adrenergic receptor was measured using [125I]CYP as radioligand; NB= not bound

Chain of Beta-2 adrenergic receptor (Q8K4Z4 whole entry): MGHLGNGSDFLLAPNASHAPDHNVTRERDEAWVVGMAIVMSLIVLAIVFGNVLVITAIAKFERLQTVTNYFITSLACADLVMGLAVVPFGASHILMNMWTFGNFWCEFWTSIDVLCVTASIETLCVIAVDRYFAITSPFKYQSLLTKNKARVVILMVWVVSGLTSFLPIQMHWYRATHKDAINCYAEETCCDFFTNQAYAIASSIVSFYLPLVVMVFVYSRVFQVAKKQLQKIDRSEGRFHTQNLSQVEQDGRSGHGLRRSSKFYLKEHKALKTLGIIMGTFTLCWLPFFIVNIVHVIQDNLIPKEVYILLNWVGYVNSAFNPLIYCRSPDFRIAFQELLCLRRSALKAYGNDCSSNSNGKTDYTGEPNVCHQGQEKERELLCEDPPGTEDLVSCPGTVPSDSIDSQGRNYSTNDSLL
T2 sequence (B0FL73 whole entry): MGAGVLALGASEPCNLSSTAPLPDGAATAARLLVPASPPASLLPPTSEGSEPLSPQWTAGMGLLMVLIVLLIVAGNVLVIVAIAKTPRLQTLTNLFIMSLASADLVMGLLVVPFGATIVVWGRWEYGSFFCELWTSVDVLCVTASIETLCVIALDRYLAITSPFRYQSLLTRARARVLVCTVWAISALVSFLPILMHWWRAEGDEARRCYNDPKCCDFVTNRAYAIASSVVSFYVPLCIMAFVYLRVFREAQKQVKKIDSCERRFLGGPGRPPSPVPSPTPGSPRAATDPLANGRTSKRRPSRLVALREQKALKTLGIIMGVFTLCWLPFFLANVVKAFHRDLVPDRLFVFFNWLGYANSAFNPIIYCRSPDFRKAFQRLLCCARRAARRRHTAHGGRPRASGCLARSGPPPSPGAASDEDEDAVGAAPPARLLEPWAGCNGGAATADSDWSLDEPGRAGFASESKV

| Structure (SMILES) | Ki [1] | Ki [2] | Blood glucose, percent of control (Mus musculus [3]) | Relative potency [4] | Ki [5] | Ki [6] | Control (Mus musculus [7]) | inhibition [8] | Ki [9] | Ki [10] |
| --- | --- | --- | --- | --- | --- | --- | --- | --- | --- | --- |
| Cc1cn2c(C)cnc2c(N2CCNCC2)n1.Cl | 620 nM | 300 nM | 47% | 6 | 250 nM | 150 nM | – | – | – | – |
| Brc1cnc(N2CCNCC2)c2ncc(Br)n12 | 11900 nM | – | – | – | – | 630 nM | inactive | – | – | – |
| C1=CN2CCN=C2C(N2CCNCC2)=N1.O=C(O)C/C=C\CC(=O)O | 870 nM | – | 71% | – | – | – | – | 15% | – | – |
| Cc1cnc2c(N3CCNCC3)nccn12.Cl | 240 nM | 1800 nM | 32% | 11 | 2300 nM | 2400 nM | – | – | – | – |
| Cl.Clc1cnc2c(N3CCNCC3)nccn12 | – | 2780 nM | 66% | – | – | – | – | – | – | – |
| Cc1cnc(N2CCNCC2)c2nccn12.Cl | 140 nM | 2600 nM | 52% | 17 | 820 nM | 360 nM | – | – | – | – |
| CCc1cnc2c(N3CCNCC3)nccn12.Cl | 530 nM | – | 54% | 4 | 3240 nM | 5000 nM | – | 30% | – | – |
| Cl.Cl.Clc1cn2ccnc2c(N2CCNCC2)n1 | – | – | 36% | > 5 | – | – | – | – | 250 nM | – |
| Brc1cnc(N2CCNCC2)c2nccn12 | 182 nM | 1490 nM | 87% | – | 520 nM | 170 nM | – | – | – | – |
| Cc1cnc(N2CCN(C)CC2)c2nccn12 | 81 nM | – | 51% | 6 | – | 2800 nM | – | 45% | – | – |
| CN1CCN(c2ncc(Br)n3ccnc23)CC1 | 270 nM | – | 100% | – | – | 500 nM | – | 22% | – | – |
| Cc1cn2ccnc(N3CCNCC3)c2n1.Cl | 51 nM | – | 28% | 32 | – | 310 nM | – | – | – | – |
| CN1CCN(c2nccn3c(Br)cnc23)CC1 | 1350 nM | – | 98% | – | – | 6300 nM | – | 4% | – | – |
| Cc1cnc(N2CCNCC2)c2ncc(C)n12.Cl | 340 nM | – | 72% | – | – | 400 nM | – | – | – | – |
| CC(C)c1cnc2c(N3CCNCC3)nccn12.Cl | 370 nM | 5430 nM | 60% | 3 | 2010 nM | 2990 nM | – | – | – | – |
| CN1CCN(c2nccn3ccnc23)CC1 | 1020 nM | – | 62% | 19 | – | – | – | – | – | Not Active |
| c1cn2ccnc2c(N2CCNCC2)n1 | – | 3100 nM | – | 76 | 1700 nM | 400 nM | – | – | – | – |
| CC1CN=C2C(N3CCNCC3)=NC=CN21.O=C(O)C/C=C\CC(=O)O (stereo not given) | 1600 nM | – | 88% | – | – | – | – | 12% | – | – |
| Cl.FCCc1cnc2c(N3CCNCC3)nccn12 | – | – | 56% | 8 | – | – | – | – | – | – |
| Cc1cn2ccnc2c(N2CCNCC2)n1.Cl | 190 nM | 500 nM | 61% | – | 280 nM | 220 nM | – | – | – | – |
| CCCc1cnc2c(N3CCNCC3)nccn12.Cl | 480 nM | 2650 nM | 59% | 4 | 1390 nM | 7790 nM | – | – | – | – |
